Reference: ChEMBL document CHEMBL1649308, “Affinity of the new cephalosporin CXA-101 to penicillin-binding proteins of Pseudomonas aeruginosa” (Antimicrob Agents Chemother, 2010)
In brackets after ≈: the same amount, converted by molar mass. Activity calls are given as the source filed them. The calls are words filed in the database; no cut-off is given here.

Columns and labels:
Pseudomonas aeruginosa [1] = assay: Induction of ampC mRNA expression in Pseudomonas aeruginosa PAO1 at 50 ug/ml relative to untreated control; type: functional
How it was run: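 The inducer was given at 50 μg/ml for 3 h, with an untreated comparison. RNA from log-phase LB cultures was DNase-treated, and ampC expression was quantified by real-time RT-PCR normalized to rpsL. Values are the mean of at least three independent duplicate experiments.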

[2] = Inhibition of Pseudomonas aeruginosa PAO1 PBP1b by SDS-PAGE
How it was run: (§1)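 Membranes were prepared from late-log (OD600 1) LB cultures by sonication and two rounds of 150,000 × g ultracentrifugation in 20 mM KH2PO4-140 mM NaCl, pH 7.5. Membranes were preincubated 30 min at 37°C with drug (0.0156–2 μg/ml), then labeled with 25 μM Bocillin FL. Samples were run on SDS-PAGE and read by fluorescence (ex 488/em 530 nm). IC50 values come from triplicate experiments.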

[3] = Inhibition of Pseudomonas aeruginosa PAO1 PBP4 by SDS-PAGE; how it was run: as §1
Pseudomonas aeruginosa [4] = assay: Induction of ampC mRNA expression in Pseudomonas aeruginosa PAO1 at 0.5 X MIC relative to untreated control; type: functional
How it was run: (§2)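 Cells were exposed for 3 h to subinhibitory drug (1/2 or 1/4 MIC), alongside untreated cells. RNA was taken from log-phase LB cultures and DNase-treated (2 U, 30 min, 37°C). ampC mRNA was measured by real-time RT-PCR and normalized to rpsL. Values are the mean relative expression from at least three independent duplicate experiments.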

[5] = Inhibition of Pseudomonas aeruginosa PAO1 PBP2 by SDS-PAGE; how it was run: as §1
Pseudomonas aeruginosa [6] = assay: Bactericidal activity against Pseudomonas aeruginosa PAO1 assessed as reduction in viable bacterial count at 2 X MIC after 8 hrs by time-kill analysis; type: functional
How it was run: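 PAO1 grown overnight in Mueller-Hinton broth, diluted 1/100 and grown at 37°C, 180 rpm to mid-log phase (OD600 0.2). Then inoculated into MHB with 0, 0.5×, 1×, 2× or 4× MIC to an initial OD600 of 0.01 (ca. 10^7 CFU/ml). Viable counts taken by plating serial dilutions on MH agar over 8 h. Triplicate experiments, mean ± SD.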

Pseudomonas aeruginosa [7] = assay: Antimicrobial activity against Pseudomonas aeruginosa PAO1 assessed as appearance of long filaments at 0.5 X MIC after 2 hrs by Live/dead cell viability assay; type: functional, organism-based
[8] = Inhibition of Pseudomonas aeruginosa PAO1 PBP5/6 by SDS-PAGE; how it was run: as §1
Pseudomonas aeruginosa [9] = assay: Antimicrobial activity against Pseudomonas aeruginosa PAO1 at 4 X MIC after 8 hrs by Live/dead cell viability assay; type: functional, organism-based
Pseudomonas aeruginosa [10] = assay: Antimicrobial activity against Pseudomonas aeruginosa PAO1 by broth microdilution method; type: functional
How it was run: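 MICs against strain PAO1 by standard CLSI broth microdilution (M100-S18).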

[11] = Inhibition of Pseudomonas aeruginosa PAO1 PBP3 by SDS-PAGE; how it was run: as §1
[12] = Inhibition of Pseudomonas aeruginosa PAO1 PBP1c by SDS-PAGE; how it was run: as §1
Pseudomonas aeruginosa [13] = assay: Induction of ampC mRNA expression in Pseudomonas aeruginosa PAO1 at 0.25 X MIC relative to untreated control; type: functional; how it was run: as §2
Pseudomonas aeruginosa [14] = assay: Bactericidal activity against Pseudomonas aeruginosa PAO1 assessed as reduction in viable bacterial count at MIC after 8 hrs by time-kill analysis; type: functional
How it was run: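 Overnight MHB cultures were diluted 1/100 and grown at 37°C, 180 rpm to OD600 0.2. Flasks of MHB with 0, 0.5×, 1×, 2× or 4× MIC were inoculated to OD600 0.01 (ca. 10^7 CFU/ml). Viable counts were followed over 8 h by plating serial dilutions on MH agar, with OD600 also read. Values are the mean ± SD of triplicate runs.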

| SMILES | fold change (FC) (Pseudomonas aeruginosa [1]) | IC50 [2] | IC50 [3] | fold change (FC) (Pseudomonas aeruginosa [4]) | IC50 [5] | Activity (Pseudomonas aeruginosa [6]) | Activity (Pseudomonas aeruginosa [7]) | IC50 [8] | Activity (Pseudomonas aeruginosa [9]) | MIC (Pseudomonas aeruginosa [10]) | IC50 [11] | IC50 [12] | fold change (FC) (Pseudomonas aeruginosa [13]) | fold change (FC) (Pseudomonas aeruginosa [14]) |
| --- | --- | --- | --- | --- | --- | --- | --- | --- | --- | --- | --- | --- | --- | --- |
| CO[C@@]1(NC(=O)Cc2cccs2)C(=O)N2C(C(=O)O)=C(COC(N)=O)CS[C@@H]21 [CEFOXITIN] | 50 | – | – | – | – | – | – | – | – | – | – | – | – | – |
| CC(C)(O/N=C(\C(=O)N[C@@H]1C(=O)N2C(C(=O)[O-])=C(C[n+]3ccccc3)CS[C@H]12)c1csc(N)n1)C(=O)O [CEFTAZIDIME] | – | 0.12 mg/L (≈ 0.22 µM) | 1.23 mg/L (≈ 2.25 µM) | 1.2 | > 2 mg/L | >3 | Active | > 2 mg/L | Active | 1 mg/L (≈ 1.83 µM) | 0.04 mg/L (≈ 0.0732 µM) | > 2 mg/L | 1.2 | – |
| Cn1c(N)c(NC(=O)NCCN)c[n+]1CC1=C(C(=O)O)N2C(=O)[C@@H](NC(=O)/C(=N\OC(C)(C)C(=O)[O-])c3nsc(N)n3)[C@H]2SC1 [CEFTOLOZANE] | – | 0.07 mg/L (≈ 0.105 µM) | 0.29 mg/L (≈ 0.435 µM) | 1.3 | 1.36 mg/L (≈ 2.04 µM) | – | Active | > 2 mg/L | Active | 0.5 mg/L (≈ 0.75 µM) | 0.02 mg/L (≈ 0.03 µM) | 0.64 mg/L (≈ 0.96 µM) | 1.6 | >3 |
| C[C@@H](O)[C@H]1C(=O)N2C(C(=O)O)=C(SCCNC=N)C[C@H]12 [IMIPENEM ANHYDROUS] | – | 0.13 mg/L (≈ 0.434 µM) | 0.02 mg/L (≈ 0.0668 µM) | 269.5 | 0.08 mg/L (≈ 0.267 µM) | – | Active | 0.2 mg/L (≈ 0.668 µM) | Active | 1 mg/L (≈ 3.34 µM) | 0.12 mg/L (≈ 0.401 µM) | 0.08 mg/L (≈ 0.267 µM) | 193.2 | – |
